A selection: hits, their analogues and other compounds. The true share with any hit is near 3%.
proKLK7 act = proKLK7 (human) activation, primary screen. 370,000 compounds, 0.9% hits. P49862. AID 652039. activation, % at 7 µM. purified proKLK7, EDANS-DABCYL substrate fluorescence; 100% is mature enzyme control, 0% vehicle;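 active = activation above the mean of all tested compounds plus 3 SD, computed per campaign excluding outliers beyond control limits, cut at about 13% in these data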
DDE Tn7 FP inh = inhibitors of Tn7 peptide binding to human fibrin DD(E). inhibition, % at 8.3 µM. 370,000 compounds, 0.13% hits. FP displacement of FITC-Tn7 peptide from fibrin DD(E); 0% = median of compound wells per plate;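 active = inhibition above the mean of compounds falling within the control limits plus 3 SD of them, cut at about 14% in these data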;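 also: 0% = plate median of compound wells and 100% = 10 µM Aha-Tn7 peptide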
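Test system: human clot-derived fibrin DD(E) complex / Quantity: 2 µM final DD(E) protein / Incubation: 10 min plus 3 h, room temperature / Measured by: fluorescence polarization / Benchmarks: high control of 10 µM Aha-Tn7 peptide / Replicates: singlicate testing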
DDE Tn6 FP inh = disrupts Tn6 cyclic peptide binding to fibrin D-Dimer-E complex | P02675 | Fibrin DD(E) TRITC-Tn6 fluorescence polarization displacement | inhibition, % at 8.3 µM | 370,000 compounds, 0.21% hits | AID 720509;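 active = inhibition above a per-campaign cutoff: mean of compounds within control limits plus 3 SD, cut at about 15% in these data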;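 also: 0% = median of all compound wells on the plate and 100% = blocking peptide control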
NRP1-CendR mod = modulators of CendR peptide binding to human neuropilin-1; 360,000 compounds, 0.85% hits; inhibition, % at 25 µM; FAM-RPARPAR peptide binding to NRP-1, fluorescence polarization;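 active = inhibition or corrected inhibition above about 18%, plus a signal ratio from 0.5 to 1.5, limit read from the data, passing the limit was not always enough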
PLCg1 inh = inhibitors of human phospholipase C gamma1. AID 720700. purified PLC-gamma1, fluorogenic substrate, fluorescence. inhibition, % at 12.2 µM. 370,000 compounds, 0.84% hits
PLCb3 inh = inhibitors of human phospholipase C beta3; Purified PLC-beta3, fluorogenic substrate, fluorescence; inhibition, % at 12.2 µM; 370,000 compounds, 0.18% hits; Q01970; in the data active = inhibition above about 11%;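 also: 0% = median of compound wells on plate and 100% = full blocker control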
Target sequence (Q01970 whole entry, looked up): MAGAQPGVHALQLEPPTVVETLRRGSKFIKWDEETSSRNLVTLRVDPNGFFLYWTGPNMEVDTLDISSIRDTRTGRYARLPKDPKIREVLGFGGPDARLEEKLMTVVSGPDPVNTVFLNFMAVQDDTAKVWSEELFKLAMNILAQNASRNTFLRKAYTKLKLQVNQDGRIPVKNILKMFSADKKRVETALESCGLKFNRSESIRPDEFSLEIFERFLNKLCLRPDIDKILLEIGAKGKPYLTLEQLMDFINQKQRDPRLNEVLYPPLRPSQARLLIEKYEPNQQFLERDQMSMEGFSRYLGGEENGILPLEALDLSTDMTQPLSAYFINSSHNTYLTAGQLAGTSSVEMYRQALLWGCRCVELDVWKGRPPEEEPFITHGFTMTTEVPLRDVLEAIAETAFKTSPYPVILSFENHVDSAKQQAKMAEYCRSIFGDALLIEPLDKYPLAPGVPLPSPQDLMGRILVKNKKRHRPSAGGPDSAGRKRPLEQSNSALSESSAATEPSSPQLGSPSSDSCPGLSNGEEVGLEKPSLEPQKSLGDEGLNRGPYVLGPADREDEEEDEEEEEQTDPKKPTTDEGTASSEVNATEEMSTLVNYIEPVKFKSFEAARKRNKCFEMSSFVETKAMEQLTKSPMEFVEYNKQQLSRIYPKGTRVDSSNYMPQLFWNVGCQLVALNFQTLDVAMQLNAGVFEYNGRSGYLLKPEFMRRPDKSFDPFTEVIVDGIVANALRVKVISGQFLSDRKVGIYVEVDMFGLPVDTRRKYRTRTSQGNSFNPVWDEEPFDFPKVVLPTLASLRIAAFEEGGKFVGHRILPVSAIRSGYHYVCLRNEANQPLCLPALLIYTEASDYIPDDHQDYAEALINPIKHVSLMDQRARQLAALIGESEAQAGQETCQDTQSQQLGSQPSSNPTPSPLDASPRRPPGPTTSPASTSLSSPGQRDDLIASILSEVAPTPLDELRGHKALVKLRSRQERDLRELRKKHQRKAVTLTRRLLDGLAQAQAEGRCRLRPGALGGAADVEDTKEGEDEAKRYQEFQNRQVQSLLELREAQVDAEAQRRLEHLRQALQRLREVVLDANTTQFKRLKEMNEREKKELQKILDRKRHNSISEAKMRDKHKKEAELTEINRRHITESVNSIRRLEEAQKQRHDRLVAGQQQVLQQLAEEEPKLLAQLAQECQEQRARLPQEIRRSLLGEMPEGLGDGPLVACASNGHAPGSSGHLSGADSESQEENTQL
PLCg1 ctr = counter-screen for PLC-beta3 inhibitors: inhibitors of human PLC-gamma1 | shares compounds with PLCg1 inh | purified PLC-gamma1, fluorogenic substrate, fluorescence | inhibition, % at 12.3 µM | 3,300 compounds, 3.1% hits
PLCb3 confirm = confirmation of human PLC-beta3 inhibitors | inhibition, % at 12.3 µM | shares compounds with PLCg1 inh | 3,300 compounds, 1% hits | purified PLC-beta3, fluorogenic substrate fluorescence; in the data active = inhibition above about 11%
* = called active by the depositor. Rule as the data show it, unless noted: active = inhibition above about 9.5%; inactive = the rest.

CC1CCCCN1C(=O)c1ccccc1OC1CCN(S(C)(=O)=O)CC1 (configuration not stated) was read as proKLK7 act 0, DDE Tn7 FP inh -11, DDE Tn6 FP inh -6, NRP1-CendR mod 7, PLCg1 inh 9.5*, PLCb3 inh 3, PLCg1 ctr -6 and PLCb3 confirm -7.
For CC(=O)Nc1ccc(CNc2nc(NC(C)C)nc3ccsc23)cc1 the results were proKLK7 act 0, DDE Tn7 FP inh 0, DDE Tn6 FP inh -10, NRP1-CendR mod 28*, PLCg1 inh 11*, PLCb3 inh -4, PLCg1 ctr 2 and PLCb3 confirm -4.
Screening CCOc1ccccc1OCCCC(=O)Nc1nc2ccccc2[nH]1 returned proKLK7 act 0, DDE Tn7 FP inh 6, DDE Tn6 FP inh 0, NRP1-CendR mod 0, PLCg1 inh 5, PLCb3 inh 13*, PLCg1 ctr -6 and PLCb3 confirm -4.
Screening C#CCN1C(=O)[C@@](O)(c2cccn2C)c2cc(F)ccc21 returned proKLK7 act 0, DDE Tn7 FP inh -8, DDE Tn6 FP inh -2, PLCg1 inh 7 and PLCb3 inh 0.
For CCSc1cc(C)nc2ncnn12 the results were proKLK7 act 1, DDE Tn7 FP inh -1, DDE Tn6 FP inh -4, NRP1-CendR mod 1, PLCg1 inh 13*, PLCb3 inh 14*, PLCg1 ctr -13 and PLCb3 confirm -6.
C=CCn1c(SCC(=O)Nc2ccccc2-c2ccccc2)nnc1-c1ccc(Cl)cc1 was read as proKLK7 act 1, DDE Tn7 FP inh -8, DDE Tn6 FP inh -5, PLCg1 inh 10*, PLCb3 inh -7, PLCg1 ctr -7 and PLCb3 confirm -4.
For C=CCn1c(SCC(=O)Nc2cccnc2Cl)nnc1-c1ccc(Cl)cc1 the results were proKLK7 act -1, DDE Tn7 FP inh 5, DDE Tn6 FP inh 0, NRP1-CendR mod -4, PLCg1 inh 1 and PLCb3 inh 0.
COc1ccc2c(c1)OC(O)(C(F)F)CC2=O (configuration not stated) was read as proKLK7 act 0, DDE Tn7 FP inh -5, DDE Tn6 FP inh 2, NRP1-CendR mod 3, PLCg1 inh 12*, PLCb3 inh 2, PLCg1 ctr -9 and PLCb3 confirm -3.
Screening COc1ccc(-c2nnc(SCC(=O)Nc3ccccc3)n2C)cc1 returned proKLK7 act -1, DDE Tn7 FP inh -5, DDE Tn6 FP inh 0, NRP1-CendR mod -8, PLCg1 inh 13*, PLCb3 inh 2, PLCg1 ctr -7 and PLCb3 confirm -3.
`COc1ccc(CN=C2NC(=O)CC(C(=O)Nc3cc(C)cc(C)c3)S2)cc1` (configuration not stated) gave proKLK7 act 0, DDE Tn7 FP inh -8, DDE Tn6 FP inh -6, NRP1-CendR mod 8, PLCg1 inh 9, PLCb3 inh 17*, PLCg1 ctr 1 and PLCb3 confirm 1.
For Cc1ccc(-n2c(SCC(=O)Nc3ccc(S(=O)(=O)Nc4cc(C)nc(C)n4)cc3)nnc2-c2ccc(C(C)(C)C)cc2)cc1 the results were proKLK7 act 0, DDE Tn7 FP inh -4, DDE Tn6 FP inh 1, PLCg1 inh 3 and PLCb3 inh -3.
Screening c1ccc(Cn2ncc3ccccc32)cc1 returned proKLK7 act 0, DDE Tn7 FP inh -13, DDE Tn6 FP inh 2, NRP1-CendR mod -3, PLCg1 inh 15*, PLCb3 inh 3, PLCg1 ctr -8 and PLCb3 confirm -1.
`Cc1ccc(-c2nc(N)n(C(=O)c3cccnc3)n2)cc1` gave proKLK7 act 0, DDE Tn7 FP inh -3, DDE Tn6 FP inh 3, NRP1-CendR mod 2, PLCg1 inh 12*, PLCb3 inh 7, PLCg1 ctr -5 and PLCb3 confirm -1.
`Nc1cccc(-c2nc3ncccc3o2)c1` gave proKLK7 act 1, DDE Tn7 FP inh -7, DDE Tn6 FP inh 1, NRP1-CendR mod -1, PLCg1 inh -129 and PLCb3 inh -147.
Screening COc1cccc(C(c2c(C)[nH]n(-c3ccccc3)c2=O)c2c(C)[nH]n(-c3ccccc3)c2=O)c1OC returned proKLK7 act 1, DDE Tn7 FP inh 1, DDE Tn6 FP inh 15, NRP1-CendR mod 1, PLCg1 inh 18*, PLCb3 inh 7, PLCg1 ctr -6 and PLCb3 confirm -4.
For O=C(Nc1nc2ncccn2c1-c1ccc(C(F)(F)F)cc1)c1ccccc1 the results were proKLK7 act 3, DDE Tn7 FP inh 0, DDE Tn6 FP inh -4, PLCg1 inh -142 and PLCb3 inh -201.
COc1cccc(-c2nnc3sc(-c4ccc(Br)o4)nn23)c1 was read as proKLK7 act -4, DDE Tn7 FP inh -3, DDE Tn6 FP inh 8, PLCg1 inh -7 and PLCb3 inh -3.
`C=CCNc1nc(N)c([N+](=O)[O-])c(NCCO)n1` gave proKLK7 act 0, DDE Tn7 FP inh 4, DDE Tn6 FP inh -1, NRP1-CendR mod 5, PLCg1 inh 8 and PLCb3 inh -1.
Screening CCOC(=O)c1ccc(NC(=O)c2nc[nH]c2C(=O)N2CCN(C(=O)OC(C)(C)C)CC2)cc1 returned proKLK7 act 0, DDE Tn7 FP inh -7, DDE Tn6 FP inh -8, PLCg1 inh 7 and PLCb3 inh 3.
For CCSc1ccc([C@@H]2[C@H]3C(=O)N(C)C(=O)[C@H]3[C@]3(C(=O)OC)CCCCN23)cc1 the results were proKLK7 act 1, DDE Tn7 FP inh 5, DDE Tn6 FP inh 3, NRP1-CendR mod 4, PLCg1 inh 10*, PLCb3 inh 3, PLCg1 ctr -6 and PLCb3 confirm -4.
For CN(C)C(=O)c1ccccc1Sc1cc(Cl)ccc1Cl the results were proKLK7 act 0, DDE Tn7 FP inh -2, DDE Tn6 FP inh -5, NRP1-CendR mod -2, PLCg1 inh 15*, PLCb3 inh -1, PLCg1 ctr -3 and PLCb3 confirm -1.
`CCCC(=O)OC12CCCN(C1)/C(=C/c1cccc(OC)c1)C2` (configuration not stated) gave proKLK7 act 1, DDE Tn7 FP inh -6, DDE Tn6 FP inh -1, PLCg1 inh 0 and PLCb3 inh -3.
`c1ccc(CCn2c(SCc3ccccc3)nnc2-c2ccncc2)cc1` gave proKLK7 act -1, DDE Tn7 FP inh 0, DDE Tn6 FP inh 0, NRP1-CendR mod -7, PLCg1 inh 9.9*, PLCb3 inh 2, PLCg1 ctr -5 and PLCb3 confirm -4.

Screens (PubChem BioAssay)
